In one data set the test system is IGROV-1. The data set is described as follows: Growth inhibition of human IGROV1 cells after 48 hrs by sulforhodamine B assay. It counts as functional. The following applies: IGROV-1, 48 h. In outline:
(§1)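 NCI 60-panel five-dose test at 10-fold dilutions, 10^-4 to 10^-8 M, with 48 h continuous exposure and SRB protein read-out. Percent growth derived from time-zero, untreated-control and treated absorbances. GI50 is the concentration where [(Ti-Tz)/(C-Tz)]×100 = 50. TGI is taken at Ti = Tz. LC50 is taken at [(Ti-Tz)/Tz]×100 = -50.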

The next data set relates to LOX IMVI. The data set is described as follows: Growth inhibition of human LOXIMVI cells assessed as cell growth at 10^-5 M after 48 hrs by sulforhodamine B assay. Format: functional. The settings on record: read-out: Activity. In outline: (§2)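 NCI 60-cell-line primary screen. Single concentration of 10^-5 M, 48 h incubation. End point by sulforhodamine B protein staining read spectrophotometrically. Reported as percent growth of treated cells relative to untreated control cells.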

Another data set deals with OVCAR-4. The data set is described as follows: Growth inhibition of human OVCAR4 cells after 48 hrs by sulforhodamine B assay. The settings on record: OVCAR-4, 48 h; for CC50: read-out: LC50 (the source's name). Format: functional. In outline:
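NCI five-dose screen on the full 60-cell-line panel. Cells were given 10-fold dilutions from 10^-4 to 10^-8 M with continuous 48 h exposure, and growth was read by SRB staining. Percent growth was taken from time-zero, control and treated absorbances. GI50, TGI and LC50 were then derived, the GI50 being the concentration that gives a 50% lower net protein increase than control.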

Data set [1] can be described thus: Octanol-phosphate buffer partition coefficient, log P of the compound after 5 hrs by shake-flask method. Format: physicochemical. In outline: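 Shake-flask method: 100 µL of 0.2 mg/mL stock diluted into 1.9 mL phosphate buffer pH 7.4 plus 2 mL mutually saturated n-octanol, protected from light. Vortexed 3 min, shaken 5 h at 25 °C. Both phases assayed by UV at 272 nm; log P = log([octanol]/[aqueous]), run in triplicate.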

A further data set deals with RXF 393. The data set is described as follows: Growth inhibition of human RXF393 cells assessed as cell growth at 10^-5 M after 48 hrs by sulforhodamine B assay. Format: functional. The settings on record: RXF 393, 48 h, read-out: Activity. The method, boiled down:
(§3)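 NCI 60-cell-line primary one-dose screen. Cells were exposed to a single 10^-5 M concentration for 48 h. The end point was sulforhodamine B protein staining, read spectrophotometrically. Results are reported as percent growth of treated cells relative to untreated control cells.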

A further data set deals with NCI-H322M. The data set is described as follows: Growth inhibition of human NCI-H322M cells assessed as cell growth at 10^-5 M after 48 hrs by sulforhodamine B assay. It counts as functional. The settings on record: read-out: Activity. In outline:
as §3

Another data set relates to NCI-H522. The data set is described as follows: Growth inhibition of human NCI-H522 cells assessed as cell growth at 10^-5 M after 48 hrs by sulforhodamine B assay. It counts as functional. The settings on record: NCI-H522, 48 h, read-out: Activity. The method, boiled down: as §3
The nature of data set [2]: Growth inhibition of human HCC2998 cells assessed as cell growth at 10^-5 M after 48 hrs by sulforhodamine B assay. It counts as functional. The following applies: HCC 2998, 48 h, read-out: Activity. In outline:
as §2

In a further data set the test system is SK-MEL-2. The data set is described as follows: Growth inhibition of human SK-MEL-2 cells assessed as cell growth at 10^-5 M after 48 hrs by sulforhodamine B assay. It counts as functional. The settings on record: SK-MEL-2, 48 h, read-out: Activity. The method, boiled down:
as §3

For another data set, the system named is UACC-62. The data set is described as follows: Growth inhibition of human UACC62 cells after 48 hrs by sulforhodamine B assay. It counts as functional. The following applies: UACC-62, 48 h. In outline: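 NCI 60-cell panel, five concentrations (10-fold dilutions, 0.01–100 µM), 48 h continuous exposure; SRB protein stain read spectrophotometrically. Percent growth from time-zero, untreated-control and treated absorbances. GI50 is the concentration giving 50% lower net protein increase than control. Values beyond the tested range are reported as more or less than the highest or lowest concentration.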

Data set [3] can be described thus: Aqueous solubility of the compound at pH 7.8 by UV spectroscopic analysis. It counts as physicochemical. The following applies: aqueous solution. The method, boiled down: (§4)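 Excess solid (10 mg) shaken in buffer at pH 6.9 or 7.8, 37 °C. The filtrate was diluted into the linear calibration range and dissolved drug measured by UV absorbance at λmax 272 nm. Values are the average of at least three agreeing independent measurements.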

A short description of data set [4]: Aqueous solubility of the compound at pH 6.9 by UV spectroscopic analysis. Format: physicochemical. The settings on record: aqueous solution. In outline:
as §4

The next data set concerns MCF7. The data set is described as follows: Growth inhibition of human MCF7 cells assessed as cell growth at 10^-5 M after 48 hrs by sulforhodamine B assay. It counts as functional. The following applies: MCF7, 48 h, read-out: Activity. The method, boiled down: as §2
The subject of another data set is NCI-H23. The data set is described as follows: Growth inhibition of human NCI-H23 cells assessed as cell growth at 10^-5 M after 48 hrs by sulforhodamine B assay. Format: functional. The following applies: NCI-H23, 48 h, read-out: Activity. In outline:
as §3

For the next data set, the system named is ACHN. The data set is described as follows: Growth inhibition of human ACHN cells after 48 hrs by sulforhodamine B assay. Format: functional. The settings on record: for CC50: read-out: LC50 (the source's name). The method, boiled down:
as §1

Data set [5] has as its target T1, DNA topoisomerase 1 (Homo sapiens) (UniProt P11387).
T1 sequence (whole entry): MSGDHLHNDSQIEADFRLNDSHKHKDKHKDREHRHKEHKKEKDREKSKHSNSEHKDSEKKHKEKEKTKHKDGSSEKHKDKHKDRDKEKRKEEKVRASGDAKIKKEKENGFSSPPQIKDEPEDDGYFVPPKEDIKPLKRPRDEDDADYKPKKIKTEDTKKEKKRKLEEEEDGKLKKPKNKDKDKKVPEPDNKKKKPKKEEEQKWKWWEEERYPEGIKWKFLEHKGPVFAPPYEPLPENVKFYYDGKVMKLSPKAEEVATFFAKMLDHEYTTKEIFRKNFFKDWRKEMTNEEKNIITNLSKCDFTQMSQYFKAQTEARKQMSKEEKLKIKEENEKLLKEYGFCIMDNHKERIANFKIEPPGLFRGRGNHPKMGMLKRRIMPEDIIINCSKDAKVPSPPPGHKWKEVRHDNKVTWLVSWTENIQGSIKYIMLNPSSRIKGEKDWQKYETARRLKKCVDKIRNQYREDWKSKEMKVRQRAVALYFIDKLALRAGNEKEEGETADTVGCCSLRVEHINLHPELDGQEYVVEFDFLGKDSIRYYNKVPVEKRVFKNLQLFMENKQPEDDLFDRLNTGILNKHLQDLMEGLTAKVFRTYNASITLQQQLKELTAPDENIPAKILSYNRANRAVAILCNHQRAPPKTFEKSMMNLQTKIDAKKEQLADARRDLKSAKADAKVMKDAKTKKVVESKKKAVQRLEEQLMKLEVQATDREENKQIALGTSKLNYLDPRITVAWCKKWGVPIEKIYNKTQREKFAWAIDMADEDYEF
The data set is described as follows: Inhibition of human recombinant topoisomerase 1-mediated relaxation of supercoiled pBR322 DNA at 20 uM after 30 mins by agarose gel electrophoresis relative to control. The method, boiled down: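 Recombinant human topo I (0.4 units) with 100 ng supercoiled pBR322, 37 °C for 30 min in Tris-HCl pH 7.9, 150 mM NaCl, 0.1% BSA, 1 mM spermidine, 5% glycerol. Compounds came from 20 mM DMSO stocks, with matched DMSO in the enzyme-only control. Stopped with sarcosyl; 1% agarose/TAE gel, ethidium stain, UV densitometry. Camptothecin was the positive control.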

Converted amounts (≈) assume the structure as drawn.

Consider `O=C(CN1CCN(c2cc3c(cc2F)c(=O)c(C(=O)O)cn3C2CC2)CC1)Nc1ccc(C(=O)/C=C/c2ccccc2)cc1`, for which the GI50 with IGROV-1 was determined as 3670 nM; with OVCAR-4, 9.47 µM; in the data set with UACC-62, 3710 nM; in the data set on ACHN it was 3300 nM. In the data set on IGROV-1, this molecule displayed an LC50 (concentration giving 50% net cell kill) greater than 100 µM. Also, the TGI in the data set with IGROV-1 was greater than 100000 nM; in the data set on OVCAR-4, greater than 100 µM; in the data set on UACC-62 it was greater than 100 µM; with ACHN, 31.9 µM. Also, the growth at 10 µM was found to be 5.67% in the data set on LOX IMVI; 41.7% with RXF 393; 73.7% with NCI-H322M; 10.6% in the data set with NCI-H522; 70.1% in data set [2]; 53.7% in the data set on SK-MEL-2. The values for the growth at 10 µM in the data set on MCF7 and with NCI-H23 were 12.5% and 24%, respectively. Besides, the CC50 in the data set on OVCAR-4 and in the data set on ACHN was greater than 100 µM each time. The molecule also returned a logP at 5 h in [1] of 1.29. Further, the LC50 with UACC-62 was greater than 100 µM. For the same molecule, the solubility was 2.53 µg/mL (≈ 4.25 µM) in [3] and 2.73 µg/mL (≈ 4.59 µM) in [4]. Further, the inhibition in data set [5] is 6.4%.
`COc1cc(/C=C/C(=O)c2ccc(NC(=O)CN3CCN(c4cc5c(cc4F)c(=O)c(C(=O)O)cn5C4CC4)CC3)cc2)cc(OC)c1OC`: the GI50 with IGROV-1 came to 400 nM; in the data set on OVCAR-4, 1.61 µM; in the data set with UACC-62, 800 nM; with ACHN, 450 nM. In the data set on IGROV-1, the LC50 (concentration giving 50% net cell kill) turned out to be 8.43 µM. The TGI was 1720 nM in the data set on IGROV-1, 84.6 µM in the data set with OVCAR-4, 3.63 µM with UACC-62 and 7.09 µM with ACHN. The growth at 10 µM was -54.7% in the data set with LOX IMVI; -87.6% in the data set with RXF 393; -7.05% with NCI-H322M; -71.5% in the data set on NCI-H522; -11.6% in [2]; 30% with SK-MEL-2. Further, the growth at 10 µM is 26.5% with MCF7 and -35.6% in the data set with NCI-H23. Also, the CC50 in the data set on OVCAR-4 and in the data set with ACHN was greater than 100 µM in each case. Further, the logP at 5 h in [1] is 0.753. For the same molecule, in the data set with UACC-62, the 50% lethal concentration (LC50) was found to be 27.9 µM. Further, the solubility in data set [3] turned out to be 2.01 µg/mL (≈ 2.94 µM); in data set [4], 2.13 µg/mL (≈ 3.11 µM). Moreover, in data set [5], the inhibition is 11.5%.
